Assay results from ChEMBL document CHEMBL4177576, “Linker structure-activity relationships in fluorodeoxyglucose chlorambucil conjugates for tumor-targeted chemotherapy” (Bioorg Med Chem, 2017).
Calls of active or inactive are those of the source. No cut-off for these calls is given here.

Tested on: Fibroblast
Assay: Cytotoxicity against human fibroblasts assessed as inhibition of cell growth incubated for 48 hrs by resazurin reduction test
Format: cell-based
Settings: not given
Outline: (§1)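 Monolayers grown in MEM with 10% fetal calf serum, pyruvate, vitamins, non-essential amino acids and gentamicin at 37 °C, 5% CO2. Cells were seeded at 5×10^3/well and left 16 h to adhere. Compounds were added from DMSO stocks (final 0.5% DMSO) for 48 h continuous exposure, in triplicate. Resazurin 25 μg/mL was then added for 1 h and fluorescence read at 530/590 nm. IC50 was taken from concentration–cell number curves as % of control after blank subtraction.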

Point of comparison: CC(=O)OC[C@H]1O[C@@H](NC(=O)c2ccc(NC(=O)CNC(=O)CCCc3ccc(N(CCCl)CCCl)cc3)cc2)[C@H](F)[C@@H](OC(C)=O)[C@@H]1OC(C)=O, IC50 8 µM. Against it:
- CC(=O)OC[C@H]1O[C@@H](OC(=O)Nc2ccc(OC(=O)CCCc3ccc(N(CCCl)CCCl)cc3)cc2)[C@H](F)[C@@H](OC(C)=O)[C@@H]1OC(C)=O — higher, > 50 µM
- CC(=O)OC[C@H]1O[C@@H](OC(=O)NCC(=O)Nc2ccc(NC(=O)CCCc3ccc(N(CCCl)CCCl)cc3)cc2)[C@H](F)[C@@H](OC(C)=O)[C@@H]1OC(C)=O — within 1.5-fold, 10 µM
- CC(=O)OC[C@H]1O[C@@H](Oc2ccc(NC(=O)COC(=O)CCCc3ccc(N(CCCl)CCCl)cc3)cc2)[C@H](F)[C@@H](OC(C)=O)[C@@H]1OC(C)=O — 4.1-fold higher, 32.5 µM
- CC(=O)OC[C@H]1O[C@@H](Oc2ccc(NC(=O)CNC(=O)CNC(=O)CCCc3ccc(N(CCCl)CCCl)cc3)cc2)[C@H](F)[C@@H](OC(C)=O)[C@@H]1OC(C)=O — higher, > 50 µM
- CC(=O)OC[C@H]1O[C@@H](NC(=O)c2ccc(OC(=O)CCCc3ccc(N(CCCl)CCCl)cc3)cc2)[C@H](F)[C@@H](OC(C)=O)[C@@H]1OC(C)=O — higher, > 50 µM

Tested on: PC-3
Assay: Cytotoxicity against human PC3 assessed as inhibition of cell growth incubated for 48 hrs by resazurin reduction test
Format: functional, cell-based
Settings: PC-3, 48 h
Outline: as §1

Point of comparison: CC(=O)OC[C@H]1O[C@@H](OC(=O)NCC(=O)Nc2ccc(NC(=O)CCCc3ccc(N(CCCl)CCCl)cc3)cc2)[C@H](F)[C@@H](OC(C)=O)[C@@H]1OC(C)=O, IC50 6.5 µM. Against it:
- CC(=O)OC[C@H]1O[C@@H](OC(=O)Nc2ccc(OC(=O)CCCc3ccc(N(CCCl)CCCl)cc3)cc2)[C@H](F)[C@@H](OC(C)=O)[C@@H]1OC(C)=O — higher, > 50 µM
- O=C(O)CCCc1ccc(N(CCCl)CCCl)cc1 [CHLORAMBUCIL] — higher, > 100 µM
- CC(=O)OC[C@H]1O[C@@H](Oc2ccc(NC(=O)COC(=O)CCCc3ccc(N(CCCl)CCCl)cc3)cc2)[C@H](F)[C@@H](OC(C)=O)[C@@H]1OC(C)=O — higher, > 50 µM
- CC(=O)OC[C@H]1O[C@@H](Oc2ccc(NC(=O)CNC(=O)CNC(=O)CCCc3ccc(N(CCCl)CCCl)cc3)cc2)[C@H](F)[C@@H](OC(C)=O)[C@@H]1OC(C)=O — 3.1-fold higher, 20 µM
- CC(=O)OC[C@H]1O[C@@H](NC(=O)c2ccc(OC(=O)CCCc3ccc(N(CCCl)CCCl)cc3)cc2)[C@H](F)[C@@H](OC(C)=O)[C@@H]1OC(C)=O — higher, > 50 µM
- CC(=O)OC[C@H]1O[C@@H](NC(=O)c2ccc(NC(=O)CNC(=O)CCCc3ccc(N(CCCl)CCCl)cc3)cc2)[C@H](F)[C@@H](OC(C)=O)[C@@H]1OC(C)=O — within 1.5-fold, 6 µM

Tested on: MCF7
Assay: Cytotoxicity against human MCF7 assessed as inhibition of cell growth incubated for 48 hrs by resazurin reduction test
Format: functional, cell-based
Settings: MCF7, 48 h
Outline: as §1

Point of comparison: CC(=O)OC[C@H]1O[C@@H](OC(=O)NCC(=O)Nc2ccc(NC(=O)CCCc3ccc(N(CCCl)CCCl)cc3)cc2)[C@H](F)[C@@H](OC(C)=O)[C@@H]1OC(C)=O, IC50 13 µM. Against it:
- CC(=O)OC[C@H]1O[C@@H](OC(=O)Nc2ccc(OC(=O)CCCc3ccc(N(CCCl)CCCl)cc3)cc2)[C@H](F)[C@@H](OC(C)=O)[C@@H]1OC(C)=O — higher, > 50 µM
- CC(=O)OC[C@H]1O[C@@H](Oc2ccc(NC(=O)COC(=O)CCCc3ccc(N(CCCl)CCCl)cc3)cc2)[C@H](F)[C@@H](OC(C)=O)[C@@H]1OC(C)=O — higher, > 50 µM
- CC(=O)OC[C@H]1O[C@@H](Oc2ccc(NC(=O)CNC(=O)CNC(=O)CCCc3ccc(N(CCCl)CCCl)cc3)cc2)[C@H](F)[C@@H](OC(C)=O)[C@@H]1OC(C)=O — 2.5-fold higher, 32 µM
- CC(=O)OC[C@H]1O[C@@H](NC(=O)c2ccc(OC(=O)CCCc3ccc(N(CCCl)CCCl)cc3)cc2)[C@H](F)[C@@H](OC(C)=O)[C@@H]1OC(C)=O — higher, > 50 µM
- CC(=O)OC[C@H]1O[C@@H](NC(=O)c2ccc(NC(=O)CNC(=O)CCCc3ccc(N(CCCl)CCCl)cc3)cc2)[C@H](F)[C@@H](OC(C)=O)[C@@H]1OC(C)=O — 1.9-fold lower, 7 µM

Tested on: A549
Assay: Cytotoxicity against human A549 assessed as inhibition of cell growth incubated for 48 hrs by resazurin reduction test
Format: functional, cell-based
Settings: A549, 48 h
Outline: as §1

Point of comparison: CC(=O)OC[C@H]1O[C@@H](OC(=O)NCC(=O)Nc2ccc(NC(=O)CCCc3ccc(N(CCCl)CCCl)cc3)cc2)[C@H](F)[C@@H](OC(C)=O)[C@@H]1OC(C)=O, IC50 13 µM. Against it:
- CC(=O)OC[C@H]1O[C@@H](OC(=O)Nc2ccc(OC(=O)CCCc3ccc(N(CCCl)CCCl)cc3)cc2)[C@H](F)[C@@H](OC(C)=O)[C@@H]1OC(C)=O — 1.7-fold higher, 22 µM
- CC(=O)OC[C@H]1O[C@@H](Oc2ccc(NC(=O)COC(=O)CCCc3ccc(N(CCCl)CCCl)cc3)cc2)[C@H](F)[C@@H](OC(C)=O)[C@@H]1OC(C)=O — 3-fold higher, 39 µM
- CC(=O)OC[C@H]1O[C@@H](Oc2ccc(NC(=O)CNC(=O)CNC(=O)CCCc3ccc(N(CCCl)CCCl)cc3)cc2)[C@H](F)[C@@H](OC(C)=O)[C@@H]1OC(C)=O — higher, > 50 µM
- CC(=O)OC[C@H]1O[C@@H](NC(=O)c2ccc(OC(=O)CCCc3ccc(N(CCCl)CCCl)cc3)cc2)[C@H](F)[C@@H](OC(C)=O)[C@@H]1OC(C)=O — within 1.5-fold, 19 µM
- CC(=O)OC[C@H]1O[C@@H](NC(=O)c2ccc(NC(=O)CNC(=O)CCCc3ccc(N(CCCl)CCCl)cc3)cc2)[C@H](F)[C@@H](OC(C)=O)[C@@H]1OC(C)=O — 2.3-fold higher, 30 µM

Tested on: M4Beu cell line
Assay: Cytotoxicity against human M4Beu assessed as inhibition of cell growth incubated for 48 hrs by resazurin reduction test
Format: functional, cell-based
Settings: not given
Outline: as §1

Point of comparison: CC(=O)OC[C@H]1O[C@@H](OC(=O)NCC(=O)Nc2ccc(NC(=O)CCCc3ccc(N(CCCl)CCCl)cc3)cc2)[C@H](F)[C@@H](OC(C)=O)[C@@H]1OC(C)=O, IC50 18 µM. Against it:
- CC(=O)OC[C@H]1O[C@@H](OC(=O)Nc2ccc(OC(=O)CCCc3ccc(N(CCCl)CCCl)cc3)cc2)[C@H](F)[C@@H](OC(C)=O)[C@@H]1OC(C)=O — higher, > 50 µM
- CC(=O)OC[C@H]1O[C@@H](Oc2ccc(NC(=O)COC(=O)CCCc3ccc(N(CCCl)CCCl)cc3)cc2)[C@H](F)[C@@H](OC(C)=O)[C@@H]1OC(C)=O — higher, > 50 µM
- CC(=O)OC[C@H]1O[C@@H](Oc2ccc(NC(=O)CNC(=O)CNC(=O)CCCc3ccc(N(CCCl)CCCl)cc3)cc2)[C@H](F)[C@@H](OC(C)=O)[C@@H]1OC(C)=O — higher, > 50 µM
- CC(=O)OC[C@H]1O[C@@H](NC(=O)c2ccc(OC(=O)CCCc3ccc(N(CCCl)CCCl)cc3)cc2)[C@H](F)[C@@H](OC(C)=O)[C@@H]1OC(C)=O — higher, > 50 µM
- CC(=O)OC[C@H]1O[C@@H](NC(=O)c2ccc(NC(=O)CNC(=O)CCCc3ccc(N(CCCl)CCCl)cc3)cc2)[C@H](F)[C@@H](OC(C)=O)[C@@H]1OC(C)=O — within 1.5-fold, 17.8 µM

Tested on: PA-1
Assay: Cytotoxicity against human PA1 assessed as inhibition of cell growth incubated for 48 hrs by resazurin reduction test
Format: functional, cell-based
Settings: PA-1, 48 h
Outline: as §1

Point of comparison: CC(=O)OC[C@H]1O[C@@H](NC(=O)c2ccc(NC(=O)CNC(=O)CCCc3ccc(N(CCCl)CCCl)cc3)cc2)[C@H](F)[C@@H](OC(C)=O)[C@@H]1OC(C)=O, IC50 13 µM. Against it:
- CC(=O)OC[C@H]1O[C@@H](OC(=O)Nc2ccc(OC(=O)CCCc3ccc(N(CCCl)CCCl)cc3)cc2)[C@H](F)[C@@H](OC(C)=O)[C@@H]1OC(C)=O — 2.2-fold lower, 6 µM
- CC(=O)OC[C@H]1O[C@@H](OC(=O)NCC(=O)Nc2ccc(NC(=O)CCCc3ccc(N(CCCl)CCCl)cc3)cc2)[C@H](F)[C@@H](OC(C)=O)[C@@H]1OC(C)=O — 16-fold lower, 0.8 µM
- CC(=O)OC[C@H]1O[C@@H](Oc2ccc(NC(=O)COC(=O)CCCc3ccc(N(CCCl)CCCl)cc3)cc2)[C@H](F)[C@@H](OC(C)=O)[C@@H]1OC(C)=O — 1.7-fold lower, 7.6 µM
- CC(=O)OC[C@H]1O[C@@H](Oc2ccc(NC(=O)CNC(=O)CNC(=O)CCCc3ccc(N(CCCl)CCCl)cc3)cc2)[C@H](F)[C@@H](OC(C)=O)[C@@H]1OC(C)=O — 3.2-fold lower, 4 µM
- CC(=O)OC[C@H]1O[C@@H](NC(=O)c2ccc(OC(=O)CCCc3ccc(N(CCCl)CCCl)cc3)cc2)[C@H](F)[C@@H](OC(C)=O)[C@@H]1OC(C)=O — 3.2-fold lower, 4 µM

Tested on: A549 (Homo sapiens)
Assay: Cytotoxicity against human A549 assessed as inhibition of cell growth up to 200 uM incubated for 48 hrs in absence of 50 uM chlorambucil by resazurin reduction test
Settings: not given

In the case of OC[C@H]1OC(O)[C@H](F)[C@@H](O)[C@@H]1O (stereo partly specified), the “growth inhibition (GI)” value is reported as “Active”.
With CC(=O)OC[C@H]1OC(OC(C)=O)[C@H](F)[C@@H](OC(C)=O)[C@@H]1OC(C)=O (stereo partly specified) the “growth inhibition (GI)” value was “Active”.

Tested on: A549 (Homo sapiens)
Assay: Cytotoxicity against human A549 assessed as inhibition of cell growth up to 200 uM incubated for 48 hrs in presence of 50 uM chlorambucil by resazurin reduction test
Settings: not given

For OC[C@H]1OC(O)[C@H](F)[C@@H](O)[C@@H]1O (stereo partly specified), the “growth inhibition (GI)” value was “Active”.
With CC(=O)OC[C@H]1OC(OC(C)=O)[C@H](F)[C@@H](OC(C)=O)[C@@H]1OC(C)=O (stereo partly specified) the “growth inhibition (GI)” value was “Active”.
